Test results published in ChEMBL document CHEMBL1165943, “Design and synthesis of new anticancer pyrimidines with multiple-kinase inhibitory effect” (Bioorg Med Chem, 2010).

Tests used:
SNB-75 = test: Cytotoxicity against human SNB75 cells assessed as cell growth at 1 uM after 48 hrs by sulforhodamine B assay; format: functional; conditions: SNB-75, 48 h, read-out: Activity
CAKI-1 = test: Cytotoxicity against human Caki1 cells assessed as cell growth at 1 uM after 48 hrs by sulforhodamine B assay; format: functional; conditions: CAKI-1, 48 h, read-out: Activity
In short: (§1)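 Cells grown in RPMI 1640 with 5% FBS and 2 mM L-glutamine, seeded at 5,000–40,000 cells/well by doubling time. Time-zero plates TCA-fixed after 24 h. Five concentrations (10-fold or half-log dilutions from DMSO stock) added; 48 h at 37 °C, 5% CO2. Cold TCA fixation (final 10%, 60 min, 4 °C), 0.4% SRB stain, dye solubilized in 10 mM trizma base, A515.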

SN12C = test: Growth inhibition of human SN12C cells after 48 hrs by sulforhodamine B assay; format: functional, cell-based; conditions: for CC50: read-out: LC50 (the source's name)
In short: (§2)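 Cells grown in RPMI 1640 with 5% FBS and 2 mM L-glutamine, seeded at 5,000–40,000 cells/well according to doubling time. After 24 h, time-zero plates are TCA-fixed. Five concentrations (10-fold or ½log dilutions, DMSO stocks) are applied for 48 h at 37 °C, 5% CO₂. Cells are TCA-fixed, SRB-stained and read at 515 nm. IC₅₀ is taken from [(Ti−Tz)/(C−Tz)]×100 = 50.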

Malme-3M = test: Cytotoxicity against human MALME-3M cells assessed as cell growth at 0.01 uM after 48 hrs by sulforhodamine B assay; format: functional; conditions: read-out: Activity
MDA-MB-231 [1] = test: Cytotoxicity against human MDA-MB-231 cells assessed as cell growth at 10 uM after 48 hrs by sulforhodamine B assay; format: functional; conditions: MDA-MB-231, 48 h, read-out: Activity
M14 [2] = test: Growth inhibition of human M14 cells after 48 hrs by sulforhodamine B assay; format: functional, cell-based; conditions: for CC50: read-out: LC50 (the source's name); in short: as §2
EKVX = test: Cytotoxicity against human EKVX cells assessed as cell growth at 0.001 uM after 48 hrs by sulforhodamine B assay; format: functional; conditions: read-out: Activity
NCI-H522 = test: Growth inhibition of human NCI-H522 cells after 48 hrs by sulforhodamine B assay; format: functional, cell-based; conditions: NCI-H522, 48 h; for CC50: read-out: LC50 (the source's name); in short: as §2
OVCAR-3 = test: Cytotoxicity against human OVCAR-3 cells assessed as cell growth at 100 nM after 48 hrs by sulforhodamine B assay; format: functional; conditions: OVCAR-3, 48 h, read-out: Activity
T47D [3] = test: Cytotoxicity against human T47D cells assessed as cell growth at 1 uM after 48 hrs by sulforhodamine B assay; format: functional; conditions: read-out: Activity
MDA-MB-231 [4] = test: Cytotoxicity against human MDA-MB-231 cells assessed as cell growth at 0.01 uM after 48 hrs by sulforhodamine B assay; format: functional; conditions: MDA-MB-231, 48 h, read-out: Activity
UACC-257 [5] = test: Cytotoxicity against human UACC257 cells assessed as cell growth at 10 uM after 48 hrs by sulforhodamine B assay; format: functional; conditions: UACC-257, 48 h, read-out: Activity
OVCAR-4 [6] = test: Cytotoxicity against human OVCAR4 cells assessed as cell growth at 100 nM after 48 hrs by sulforhodamine B assay; format: functional; conditions: OVCAR-4, 48 h, read-out: Activity
K562 = test: Cytotoxicity against human K562 cells assessed as cell growth at 100 nM after 48 hrs by sulforhodamine B assay; format: functional; conditions: K562, 48 h, read-out: Activity
SF-268 = test: Cytotoxicity against human SF268 cells assessed as cell growth at 10 uM after 48 hrs by sulforhodamine B assay; format: functional; conditions: SF-268, 48 h, read-out: Activity
UACC-257 [7] = test: Cytotoxicity against human UACC257 cells assessed as cell growth at 100 nM after 48 hrs by sulforhodamine B assay; format: functional; conditions: UACC-257, 48 h, read-out: Activity
OVCAR-5 = test: Cytotoxicity against human OVCAR5 cells assessed as cell growth at 100 nM after 48 hrs by sulforhodamine B assay; format: functional; conditions: OVCAR-5, 48 h, read-out: Activity
T47D [8] = test: Growth inhibition of human T47D cells after 48 hrs by sulforhodamine B assay; format: functional, cell-based; in short: as §2
UACC-62 = test: Cytotoxicity against human UACC62 cells assessed as cell growth at 100 nM after 48 hrs by sulforhodamine B assay; format: functional; conditions: UACC-62, 48 h, read-out: Activity
OVCAR-8 [9] = test: Growth inhibition of human OVCAR8 cells after 48 hrs by sulforhodamine B assay; format: functional, cell-based; conditions: for CC50: read-out: LC50 (the source's name); in short: as §2
OVCAR-4 [10] = test: Cytotoxicity against human OVCAR4 cells assessed as cell growth at 0.001 uM after 48 hrs by sulforhodamine B assay; format: functional; conditions: OVCAR-4, 48 h, read-out: Activity
OVCAR-4 [11] = test: Cytotoxicity against human OVCAR4 cells assessed as cell growth at 10 uM after 48 hrs by sulforhodamine B assay; format: functional; conditions: OVCAR-4, 48 h, read-out: Activity
T47D [12] = test: Cytotoxicity against human T47D cells assessed as cell growth at 0.001 uM after 48 hrs by sulforhodamine B assay; format: functional; conditions: read-out: Activity
HT-29 = test: Cytotoxicity against human HT-29 cells assessed as cell growth at 1 uM after 48 hrs by sulforhodamine B assay; format: functional; conditions: HT-29, 48 h, read-out: Activity
[13] = Cytotoxicity against human Hs 578T cells assessed as cell growth at 0.01 uM after 48 hrs by sulforhodamine B assay; format: functional; conditions: read-out: Activity
LOX IMVI = test: Cytotoxicity against human LOXIMVI cells assessed as cell growth at 10 uM after 48 hrs by sulforhodamine B assay; format: functional; conditions: read-out: Activity
TK-10 [14] = test: Cytotoxicity against human TK10 cells assessed as cell growth at 100 nM after 48 hrs by sulforhodamine B assay; format: functional; conditions: TK-10, 48 h, read-out: Activity
SK-OV-3 = test: Cytotoxicity against human SKOV3 cells assessed as cell growth at 0.001 uM after 48 hrs by sulforhodamine B assay; format: functional; conditions: SK-OV-3, 48 h, read-out: Activity
OVCAR-8 [15] = test: Cytotoxicity against human OVCAR8 cells assessed as cell growth at 0.001 uM after 48 hrs by sulforhodamine B assay; format: functional; conditions: OVCAR-8, 48 h, read-out: Activity
TK-10 [16] = test: Cytotoxicity against human TK10 cells assessed as cell growth at 0.001 uM after 48 hrs by sulforhodamine B assay; format: functional; conditions: TK-10, 48 h, read-out: Activity
ACHN = test: Cytotoxicity against human ACHN cells assessed as cell growth at 10 uM after 48 hrs by sulforhodamine B assay; format: functional; conditions: read-out: Activity; in short: as §1
[17] = Cytotoxicity against human Hs 578T cells assessed as cell growth at 0.001 uM after 48 hrs by sulforhodamine B assay; format: functional; conditions: read-out: Activity
M14 [18] = test: Cytotoxicity against human M14 cells assessed as cell growth at 1 uM after 48 hrs by sulforhodamine B assay; format: functional; conditions: M14, 48 h, read-out: Activity
SK-MEL-2 = test: Cytotoxicity against human SK-MEL-2 cells assessed as cell growth at 100 nM after 48 hrs by sulforhodamine B assay; format: functional; conditions: SK-MEL-2, 48 h, read-out: Activity

## CC(=O)Nc1cccc(-c2ccc(-c3ccnc(NC(=O)Nc4cc(C(F)(F)F)cc(C(F)(F)F)c4)n3)cn2)c1.Cl
SNB-75
  growth at 1 µM: 54%
CAKI-1
  growth at 1 µM: -7%
SN12C
  GI50: 9.29 µM
  IC50: 9.29 µM
  TGI: 23.8 µM
  CC50: 57.7 µM
Malme-3M
  growth at 0.01 µM: 88%
MDA-MB-231 [1]
  growth at 10 µM: -71%
M14 [2]; Homo sapiens, M14, 48 h
  GI50: 1.83 µM
  TGI: 3.76 µM
  CC50: 7.74 µM
M14 [2]; Homo sapiens, M14, 48 h, read-out: IC50
  IC50: 1.83 µM
EKVX
  growth at 0.001 µM: 90%
NCI-H522
  GI50: 1.71 µM
  IC50: 1.71 µM
  TGI: 5.85 µM
  CC50: 35.3 µM
OVCAR-3
  growth at 0.1 µM: 67%
T47D [3]
  growth at 1 µM: -3%
MDA-MB-231 [4]
  growth at 0.01 µM: 93%
UACC-257 [5]
  growth at 10 µM: -89%
OVCAR-4 [6]
  growth at 0.1 µM: 61%
K562
  growth at 0.1 µM: 69%
SF-268
  growth at 10 µM: -50%
UACC-257 [7]
  growth at 0.1 µM: 78%
OVCAR-5
  growth at 0.1 µM: 97%
T47D [8]
  GI50: 0.619 µM
  IC50: 0.619 µM
  LC50 (lethal concentration, 50% net cell kill): > 100 µM
  TGI: 8.43 µM
UACC-62
  growth at 0.1 µM: 82%
OVCAR-8 [9]; Homo sapiens, OVCAR-8, 48 h
  GI50: 2.07 µM
  TGI: 5.93 µM
  CC50: 26.4 µM
OVCAR-8 [9]; Homo sapiens, OVCAR-8, 48 h, read-out: IC50
  IC50: 2.07 µM
OVCAR-4 [10]
  growth at 0.001 µM: 32%
OVCAR-4 [11]
  growth at 10 µM: -87%
T47D [12]
  growth at 0.001 µM: 89%
HT-29
  growth at 1 µM: -6%
[13]
  growth at 0.01 µM: 99%
LOX IMVI
  growth at 10 µM: 4%
TK-10 [14]
  growth at 0.1 µM: 105%
SK-OV-3
  growth at 0.001 µM: 103%
OVCAR-8 [15]
  growth at 0.001 µM: 102%
TK-10 [16]
  growth at 0.001 µM: 103%
ACHN
  growth at 10 µM: -84%
[17]
  growth at 0.001 µM: 90%
M14 [18]
  growth at 1 µM: -68%
SK-MEL-2
  growth at 0.1 µM: 96%

## CC(=O)c1ccccc1-c1ccc(-c2ccnc(NC(=O)Nc3cc(N4CCOCC4)cc(C(F)(F)F)c3)n2)cn1
SNB-75
  growth at 1 µM: 36%
CAKI-1
  growth at 1 µM: 58%
SN12C
  GI50: 1.27 µM
  IC50: > 100 µM
  TGI: > 100 µM
  CC50: > 100 µM
Malme-3M
  growth at 0.01 µM: 103%
MDA-MB-231 [1]
  growth at 10 µM: 56%
M14 [2]; Homo sapiens, M14, 48 h
  TGI: > 100 µM
  CC50: > 100 µM
M14 [2]; m14
  IC50: Not Active
EKVX
  growth at 0.001 µM: 95%
NCI-H522
  GI50: > 100 µM
  IC50: 63.2 µM
  TGI: > 100 µM
  CC50: > 100 µM
OVCAR-3
  growth at 0.1 µM: 109%
T47D [3]
  growth at 1 µM: 60%
MDA-MB-231 [4]
  growth at 0.01 µM: 99%
UACC-257 [5]
  growth at 10 µM: 92%
OVCAR-4 [6]
  growth at 0.1 µM: 92%
K562
  growth at 0.1 µM: 69%
SF-268
  growth at 10 µM: 44%
UACC-257 [7]
  growth at 0.1 µM: 83%
OVCAR-5
  growth at 0.1 µM: 91%
T47D [8]
  GI50: > 100 µM
  IC50: > 100 µM
  LC50 (lethal concentration, 50% net cell kill): > 100 µM
  TGI: > 100 µM
UACC-62
  growth at 0.1 µM: 90%
OVCAR-8 [9]; Homo sapiens, OVCAR-8, 48 h
  TGI: > 100 µM
  CC50: > 100 µM
OVCAR-8 [9]; ovcar-8
  IC50: Not Active
OVCAR-4 [10]
  growth at 0.001 µM: 110%
OVCAR-4 [11]
  growth at 10 µM: 91%
T47D [12]
  growth at 0.001 µM: 106%
HT-29
  growth at 1 µM: 76%
[13]
  growth at 0.01 µM: 101%
LOX IMVI
  growth at 10 µM: 93%
TK-10 [14]
  growth at 0.1 µM: 100%
SK-OV-3
  growth at 0.001 µM: 111%
OVCAR-8 [15]
  growth at 0.001 µM: 92%
TK-10 [16]
  growth at 0.001 µM: 103%
ACHN
  growth at 10 µM: 15%
[17]
  growth at 0.001 µM: 107%
M14 [18]
  growth at 1 µM: 9%
SK-MEL-2
  growth at 0.1 µM: 102%
